Screens (PubChem BioAssay)
In the library only some 2.1% were active in any assay of this set; here they are far more common.
ERp5 block = inhibitors of ERp5-driven insulin aggregation, primary screen, biochemical, turbidity, absorbance 650 nm, single point | Protein disulfide-isomerase A6 (Homo sapiens), Q15084 | 90 min | inhibition, % at 9.99 µM | hit rate 0.05% among 350,000;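 active = mean replicate inhibition above about 25%, with every replicate also reaching it, limit read from the data, passing the limit was not always enough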
PDI inh = inhibitors of human PDI, primary screen, biochemical, turbidity, single point, plate reader; Protein disulfide-isomerase (Homo sapiens), P07237; PDI insulin aggregation turbidity, A650, 90 min; inhibition, % at 10 µM; hit rate 0.052% among 350,000;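 active = mean inhibition across replicates of 30% or more, whatever share of single replicates reach that level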
Target sequence (P07237 whole entry, looked up): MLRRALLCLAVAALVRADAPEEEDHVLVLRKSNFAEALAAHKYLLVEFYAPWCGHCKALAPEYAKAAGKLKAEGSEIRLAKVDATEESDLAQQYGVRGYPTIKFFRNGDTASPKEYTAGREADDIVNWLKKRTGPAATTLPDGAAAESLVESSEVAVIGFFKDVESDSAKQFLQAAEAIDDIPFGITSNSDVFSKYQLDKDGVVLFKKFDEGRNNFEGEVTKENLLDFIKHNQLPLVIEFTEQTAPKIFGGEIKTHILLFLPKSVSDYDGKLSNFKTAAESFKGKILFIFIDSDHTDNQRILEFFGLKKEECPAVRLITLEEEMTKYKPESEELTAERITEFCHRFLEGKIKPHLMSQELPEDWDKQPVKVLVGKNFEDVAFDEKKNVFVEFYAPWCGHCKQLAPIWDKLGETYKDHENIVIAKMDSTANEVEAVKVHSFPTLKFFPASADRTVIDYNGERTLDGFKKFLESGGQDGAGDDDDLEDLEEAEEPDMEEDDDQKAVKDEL
MLL AF4-AF9 inh = inhibitors of AF4 peptide binding to AF9, primary screen, biochemical, AlphaScreen, biotin-AF4 peptide, FLAG-AF9, single point | AID 651704, 2012 | inhibition, % at 10 µM | Protein AF-9 (Homo sapiens), P42568 | hit rate 0.47% among 350,000;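 active = every replicate reaching a set inhibition limit, whatever the replicate mean, cut at about 25% in these data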
FGF22 binding = binders of human FGF22 protein, primary screen, FGF22 synaptogenesis inhibitor project, biophysical, thermal shift, single point; AID 651658, 2012; activity (Tm shift, normalised), % at 9.99 µM; Fibroblast growth factor 22 (Homo sapiens), Q9HCT0; recombinant FGF22 thermal shift, SYPRO orange fluorescence; percent of sucrose octasulfate shift, DMSO zero; hit rate 1.5% among 340,000;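 active = mean Tm shift, scaled 0 neutral to 100 positive control, at about 1.3% or above, every replicate too, limit read from the data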
Target sequence (Q9HCT0 whole entry, looked up): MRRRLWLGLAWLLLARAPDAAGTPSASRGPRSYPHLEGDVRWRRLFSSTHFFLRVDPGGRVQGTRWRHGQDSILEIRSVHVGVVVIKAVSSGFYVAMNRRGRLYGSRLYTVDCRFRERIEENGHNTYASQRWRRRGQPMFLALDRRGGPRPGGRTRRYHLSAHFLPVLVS
FN deposit inh = inhibitors of fibronectin matrix deposition, primary screen, AH1F cells, Alexa488-fibronectin fluorescence, plate reader; AH1F fibroblasts, overnight; inhibition, % at 12.6 µM; hit rate 0.086% among 350,000;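 active = mean inhibition across replicates of 30% or more, regardless of how many single replicates reach that level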
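Material – AH1F fibroblast monolayer, labelled fibronectin deposition · Reagent – labelled fibronectin 24 nM · Timing – 1 h adhesion, overnight exposure · Measured by – fluorescence at 485 nm excitation, 525 nm emission · Read-out – inhibition of fibronectin deposition signal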
ARNT-TACC3 inh = disruptors of ARNT/TACC3 protein interaction, primary screen, biochemical, AlphaScreen, single concentration | Transforming acidic coiled-coil-containing protein 3 (Homo sapiens), Q9Y6A5 | AlphaScreen His-ARNT PAS-B/GST-TACC3 binding, luminescence; TACC3 fragment carries E629A point mutation | inhibition, % at 9.99 µM | hit rate 0.66% among 390,000;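 active = mean inhibition of replicates at least 50% and at least half of replicates each reaching 50%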
Of the large screens only hits and unclear results are named; the others gave an inactive call.

COc1cccc2cc(C(=O)Nc3ccc(F)cc3)c(=Nc3ccc(C(=O)O)cc3)oc12	FGF22 binding 43
FC(F)Sc1ccc(NC(=S)NCc2ccccc2)cc1	FGF22 binding 43 (no result: ARNT-TACC3 inh)
Cn1cccc1Cc1nnc(SCC(=O)Nc2ccc3c(c2)OCO3)n1CCc1ccccc1	none (no result: PDI inh, ARNT-TACC3 inh)
CC(C)C[C@H]1CN(CCCC[C@H]2CNC(=O)C(=O)N2CC2CCCCC2)C(=O)C(=O)N1Cc1ccccc1	MLL AF4-AF9 inh 26.5 (no result: PDI inh, ARNT-TACC3 inh)
CCNC(=O)C[C@H]1CC[C@H]2[C@@H](COc3ccc(NS(C)(=O)=O)cc3C(=O)N2C)O1	none (no result: PDI inh)
COc1ccc(N2CCN(S(=O)(=O)c3cccc4nsnc34)CC2)cc1	none (no result: ERp5 block, MLL AF4-AF9 inh, FGF22 binding, FN deposit inh)
C[C@@H]1CN([C@H](C)CO)C(=O)c2cc(NS(=O)(=O)c3ccc(Cl)cc3)ccc2O[C@H]1CN(C)S(=O)(=O)c1ccccc1	none (no result: ERp5 block, PDI inh, MLL AF4-AF9 inh, FN deposit inh)
CC(=O)Nc1ccc(S(=O)(=O)NNC(=O)C(=O)NNc2ccccn2)cc1	ARNT-TACC3 inh 74.7
COc1ccc(S(=O)(=O)/N=C2/NC(=O)/C(=C\c3ccco3)S2)cc1	none (no result: ERp5 block, MLL AF4-AF9 inh, FGF22 binding)
COc1cccc(/C=C2\SC(=S)N(CC3CCCO3)C2=O)c1 (centres undefined)	MLL AF4-AF9 inh 31.7
NC(=O)c1ccsc1NC(=O)c1ccc2c(c1)CCCC2	none
CC1(C)CC(NC(=O)c2sc3cc(Cl)ccc3c2Cl)CC(C)(C)N1	FGF22 binding 43
COc1ccc(N2CCCC2)c(NC(=O)c2ccc([N+](=O)[O-])o2)c1	MLL AF4-AF9 inh 32.2
COc1ccc(S(=O)(=O)N[C@@H]2CC[C@H](CC(=O)N3CCC(Cc4ccccc4)CC3)O[C@H]2CO)cc1	none (no result: PDI inh, FN deposit inh)
O=C(NC(=S)Nc1cc(S(=O)(=O)N2CCOCC2)ccc1O)c1ccco1	FGF22 binding 5.5
O=C(CSc1ccc2nnc(-c3ccccn3)n2n1)N1CCN(c2ccccc2)CC1	ARNT-TACC3 inh 67
CCOC(=O)c1c(C)[nH]c(C(=O)N/N=C\c2ccccc2O)c1C	none
Nc1nc(-c2cccs2)c(CC(=O)O)s1	none
CC(=O)NS(=O)(=O)c1ccc(NC(=S)NC(=O)CC(C)C)cc1	ERp5 block inconclusive
COc1ccc(CC(=O)N2CCC(c3ccccc3)C2)cc1 (centres undefined)	FGF22 binding 44
c1ccc(-c2noc(CC3CCCCC3)n2)cc1	FGF22 binding 42.9
CCn1c(C)nc2cc(C(=O)OC)ccc21	FGF22 binding 43
Oc1ccc(CNc2ccccc2F)c2cccnc12	ARNT-TACC3 inh 49
C[C@@H]1C(=O)N[C@H](c2ccc(F)cc2)CC=CC[C@H](C)Oc2ccccc2C(=O)N1C (mixture of isomers)	none (no result: ERp5 block, PDI inh, MLL AF4-AF9 inh, FGF22 binding, ARNT-TACC3 inh)
COc1ccc(NC(=O)N(C)C[C@@H]2OCCCC[C@@H](C)Oc3ccc(NC(=O)Nc4ccccc4)cc3C(=O)N([C@H](C)CO)C[C@@H]2C)cc1	none (no result: PDI inh)
C[C@@H]1CCCCO[C@@H](CN(C)C(=O)Nc2ccc(F)cc2)[C@H](C)CN([C@@H](C)CO)C(=O)c2cc(NC(=O)Nc3ccc(C(F)(F)F)cc3)ccc2O1	FGF22 binding 1.4 (no result: PDI inh, FN deposit inh, ARNT-TACC3 inh)
Oc1ccc(Cl)cc1N=Nc1ccccc1	none
CCn1cc(CN2CCc3c([nH]c4ccccc34)C2c2cccc(OC)c2OC)c(C)n1 (centres undefined)	FGF22 binding 43.8 (no result: FN deposit inh)
CC1CN(C(=O)c2ccccc2Nc2ccc(SC(F)F)cc2)CC(C)O1 (centres undefined)	FGF22 binding 44
C[C@@H]1CN([C@@H](C)CO)C(=O)c2cccc(NC(=O)C3CCOCC3)c2O[C@@H]1CN(C)Cc1ccncc1	MLL AF4-AF9 inh 44.3 (no result: PDI inh)
COc1cc2[nH]c(=S)nc(NCCc3ccc(C)cc3)c2cc1OC	none
Cc1ccsc1/C=N/n1c(-c2ccccn2)n[nH]c1=S	ARNT-TACC3 inh 61
CCN(CC)C(=O)[C@H]1C[C@@H]2[C@H](C[C@@H](c3ccccc3)[C@H]1C)N(c1ccc(F)cc1)C(=O)N2CCCOc1ccccc1	FGF22 binding 42.9 (no result: PDI inh, ARNT-TACC3 inh)
O=C(C[C@@H]1CC[C@@H]2[C@H](COC[C@@H](O)CN2C(=O)c2ccc(F)cc2)O1)NCCCN1CCOCC1	none (no result: PDI inh)
C[C@H]1CN([C@@H](C)CO)C(=O)Cc2cc(NC(=O)Nc3cccc4ccccc34)ccc2O[C@@H]1CN(C)S(=O)(=O)c1ccccc1	none (no result: PDI inh, FN deposit inh, ARNT-TACC3 inh)
CCCNC(=O)N1CC2(C1)CN(Cc1ccccc1)[C@@H](CO)c1[nH]c3cc(OC)ccc3c12	none (no result: PDI inh, FN deposit inh, ARNT-TACC3 inh)
O=[N+]([O-])c1cc2c(cc1/C=N/n1c(-c3ccccc3)n[nH]c1=S)OCO2	none (no result: ERp5 block, MLL AF4-AF9 inh, FGF22 binding, FN deposit inh)
CN(C)CCCNc1c2c(nc3cc(-c4cccc(F)c4)nn13)CCC2	none
CCn1ncc(-c2cc(C(=O)O)no2)c1C	FGF22 binding 43 (no result: PDI inh)
Cc1ccc(NC(=O)c2ccc(Br)o2)cc1S(=O)(=O)N(C)C	FGF22 binding 43
CCc1nnc(NC(=O)CCC(=O)Nc2ccc(Cl)cc2)s1	FGF22 binding 43.2
C#CCOCCOCCOCCNc1nc(N2CCN(C(=O)[C@H](Cc3cc4ccccc4[nH]3)n3cc([C@@H](N)Cc4ccc(O)cc4)nn3)CC2)nc(N2CCN(C(=O)[C@H](Cc3cc4ccccc4[nH]3)n3cc([C@@H](N)CC(C)C)nn3)CC2)n1	none (no result: ERp5 block, PDI inh, MLL AF4-AF9 inh, FGF22 binding, FN deposit inh)
COc1ccccc1-c1ccc2c(c1)O[C@H](CN(C)S(=O)(=O)c1ccc(F)cc1)[C@H](C)CN([C@H](C)CO)S2(=O)=O	none (no result: PDI inh, FN deposit inh)
CO[C@H]1/C=C/O[C@@]2(C)Oc3c(C)c(O)c4c(O)c(c(C=NN5CCN(C)CC5)c(O)c4c3C2=O)NC(=O)/C(C)=C\C=C\[C@H](C)[C@H](O)[C@@H](C)[C@@H](O)[C@@H](C)[C@H](OC(C)=O)[C@@H]1C	MLL AF4-AF9 inh 31.2
COc1ccccc1CNC(=S)Nc1ccc2nc(N3CCN(C)CC3)cc(C)c2c1	MLL AF4-AF9 inh 27.2
Cc1ccc(C)c(NC(=O)Cn2cnc3c(oc4ccccc43)c2=O)c1	FGF22 binding 45
O=C(Cc1ccccc1[N+](=O)[O-])NCc1ccco1	FGF22 binding 44
CN(C)S(=O)(=O)c1cccc(NC(=O)COC(=O)/C=C/c2ccc(Br)o2)c1	none
CCC(=O)Nc1cc(C(=O)O)ccc1Sc1ccc(Cl)cc1	FGF22 binding 44
CN(C)C(=O)[C@H]1[C@H](CO)[C@H]2Cn3c(cccc3=O)[C@H]2N1C(=O)C1CCCCC1	none (no result: PDI inh, FGF22 binding, FN deposit inh)
C[C@@H]1CCCCO[C@H](CN(C)Cc2ccc(C(F)(F)F)cc2)[C@H](C)CN([C@H](C)CO)C(=O)c2cc(NC(=O)Nc3ccccc3)ccc2O1	none (no result: ERp5 block, PDI inh, MLL AF4-AF9 inh)
CCN(CC)C(=O)C1=C(C)N(Cc2ccccc2)C(=O)C(CC(=O)NC2CC2)C1 (centres undefined)	FGF22 binding 44 (no result: ARNT-TACC3 inh)
O=C(NC[C@H]1CC[C@@H]2[C@@H](CN2S(=O)(=O)c2ccccc2[N+](=O)[O-])O1)C1CCCC1	none (no result: PDI inh, FGF22 binding, FN deposit inh, ARNT-TACC3 inh)
C[C@@H]1CCCCO[C@H](CN(C)C(=O)Nc2ccc(C(F)(F)F)cc2)[C@@H](C)CN([C@H](C)CO)C(=O)c2cc(NC(=O)Nc3ccc(C(F)(F)F)cc3)ccc2O1	FGF22 binding 1.4 (no result: PDI inh)
Cc1cn(C2OC(COC(=O)c3ccccc3)C(O)C2Cl)c(=O)[nH]c1=O (centres undefined)	FGF22 binding 43.0
Cc1ccc(/C=C/C(=O)O)cc1S(=O)(=O)Nc1ccccc1C(=O)O	FGF22 binding 43 (no result: FN deposit inh)
